Variants at the floor of the assay were thinned out.
B1: tRNA (parent)
chain: GUUCCGUUGGCGUAAUGGUAACGCGUCUCCCUCCUAAGGAGAAGACUGCGGGUUCGAGUCCCGUACGGAACG

Variants of: B1
Experiment: yeast fitness relative to wild type (ratio to wild type); higher = fitter; tRNA-Arg(CCU), competitive growth, 37 C, YPD
In short: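 Variants of the tRNA-Arg(CCU) gene, chemically synthesised with a 3% per-site mutation rate at 69 sites, were placed at the native genomic locus in Saccharomyces cerevisiae. The pooled strains were competed in YPD at 37°C for 24 hours in six parallel replicates. Gene amplicons from the start population and from each end population were read by 100-nucleotide paired-end sequencing. Darwinian fitness relative to wild type came from changes in genotype frequencies; genotypes needed ≥ 100 starting reads, and estimates < 0.5 were set to 0.5.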

Variant	yeast fitness
G6A A15C A20G	≤ 0.5
C5U G6A C11A U19A A69U	≤ 0.5
C5U C27U U35G A36G G58C C66U	≤ 0.5
G6A A15C A36U A65C	≤ 0.5
C5U C34A C55U	0.529
C5U U32G G63C C66U	≤ 0.5
C5U G52A G63C	≤ 0.5
C5U U8A	0.632
C5U C31G C33G C34U C49U G68A	0.543
C5U G44A C55U	0.629
C5U U8C C30G C31G A65C	≤ 0.5
C5U U32C A70U	0.66
C5U U32C A57C	0.583
C5U G41A	0.906
C5U G10A A14U C31A C46A A65U	≤ 0.5
C5U U7C G68C	≤ 0.5
C5U C27U	1.09
C5U G18A A40U U47C U53C G68A	≤ 0.5
C5U U35G A65U	0.576
C5U U35A G48C C61U	0.57
C5U C31A G56A	0.562

Variant	yeast fitness
C5U C61U A70G	0.609
C5U U19A G51C G58A	≤ 0.5
C5U G50C G67A	≤ 0.5
C5U G18A G44C	0.638
C5U G17A C60A	≤ 0.5
C5U C30U A42C C60G	≤ 0.5
C5U U7A C30A G58C	0.543
C5U G48A C55U A65C	0.556
C5U C30A C33G A42C C62A	≤ 0.5
C5U U8C C27U G48A C62A C66U	≤ 0.5
C5U U32C C33U C62U A65G	≤ 0.5
C5U G44C C61U	0.702
C5U C46G A65G	0.661
C5U U8A G18C G23A	≤ 0.5
C5U C34U A40C	≤ 0.5
C5U C31G G41A G52C C60U C62G C66G	≤ 0.5
C5U C61A G68A	≤ 0.5
C5U U7A C34U G56A G67A	≤ 0.5
C5U U16G A40G A42U G52A	≤ 0.5
C5U U19C G56C U59A A65G	≤ 0.5
C5U G48A A69C	0.758

Variant	yeast fitness
C5U C27U A36G	0.75
C5U G38C A65U	≤ 0.5
C5U C31U U47C	0.701
C5U C31U G41A U64C	≤ 0.5
C5U C62U A65C	0.739
C5U G17C C29A C46G G56A	≤ 0.5
C5U G18C C22U G50A	0.572
C5U U13C C24G U26C A37G G38U U54G C61G	≤ 0.5
C5U C34G A37U C49G G56A	≤ 0.5
C5U C31G U47C G48C	≤ 0.5
G6A A15G A65U	0.607
C5U G12A A40U G44U A45G C60A	≤ 0.5
C5U G38C G48C G52A	≤ 0.5
C5U G50C A70U	0.575
C5U G48A G51C	≤ 0.5
C5U U16A G63A	≤ 0.5
C5U U19A G38C C62G G68C	0.62
C5U C34U	0.746
C5U C34G	0.788
G6A A15C A36C A42U A43G C55G C61U	≤ 0.5
C5U U28G A40C	0.613

Variant	yeast fitness
C5U C30G A69C A70G	≤ 0.5
C5U G17A A40U A42C C49A	0.684
C5U U13A	0.842
C5U U13C	0.911
C5U U26C	0.862
C5U U16A C33U C61G A70U	≤ 0.5
C5U U13A G38C U47G C62U	≤ 0.5
C5U U28G A42U	≤ 0.5
C5U G17A A40U A42C C49A C66A	0.593
C5U U7G A14G C30A A65C	0.704
G6A A15G U54G C55U	≤ 0.5
C5U U32C A42G	0.531
C5U G10C A15G G67U	≤ 0.5
C5U C31U A37C A43U G50C A57G	≤ 0.5
C5U G17A C66A	0.522
C5U C29U A36G U59A	≤ 0.5
C5U C33U U54C G58A	0.703
C5U C27G U47C A70U	≤ 0.5
C5U G9A	0.972
C5U U16C C55A	0.627
G6A A15C C22U C33G C62A G63C	0.753

— the RNAGym collection of RNA variant scans (doi:10.1126/science.aae0568)
